Experimental data from ChEMBL document CHEMBL1806443, “Novel imidazo[4,5-b]pyridine and triaza-benzo[c]fluorene derivatives: synthesis, antiproliferative activity and DNA binding studies” (Eur J Med Chem, 2011).
Activity calls are given as the source filed them. The rule behind the calls is not given here.

How the values were obtained:
MIA PaCa-2 [1] = experiment: Cell cycle arrest in human MIAPaCa2 cells assessed as accumulation at subG1 phase at 5 uM after 24 hrs by propidium iodide staining based flow cytometeric analysis (reference value: 48.7 +/- 0.7%); format: functional
SW-620 [2] = experiment: Antiproliferative activity against human SW620 cells at 0.1 to 10 uM after 72 hrs by MTT assay; format: functional, cell-based
Method in brief: (§1)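 Monolayer cells in DMEM with 10% FBS, 2 mM L-glutamine, penicillin and streptomycin at 37 °C, 5% CO2. Seeded at 3000-6000 cells/well by doubling time on day 0. Five 10-fold dilutions (0.01–100 µM) were added and incubated 72 h. MTT read-out, converted to percentage growth. IC50 by linear regression between bracketing concentrations. Quadruplicate points, three independent experiments, ANOVA/Tukey p<0.05.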

SW-620 [3] = experiment: Cell cycle arrest in human SW620 cells assessed as accumulation at G2/M phase at 1 uM after 24 hrs by propidium iodide staining based flow cytometeric analysis (reference value: 22.3 +/- 2.9%); format: functional
MIA PaCa-2 [4] = experiment: Cell cycle arrest in human MIAPaCa2 cells assessed as accumulation at G1 phase at 1 uM after 48 hrs by propidium iodide staining based flow cytometeric analysis (reference value: 65.2 +/- 1.9%); format: functional
WI-38 = experiment: Antiproliferative activity against human WI38 cells after 72 hrs by MTT assay; format: cell-based; details: Homo sapiens, WI-38, 72 h; method in brief: as §1
HeLa = experiment: Antiproliferative activity against human HeLa cells at 0.1 to 10 uM after 72 hrs by MTT assay; format: functional, cell-based; method in brief: as §1
SW-620 [5] = experiment: Cell cycle arrest in human SW620 cells assessed as accumulation at subG1 phase at 10 uM after 48 hrs by propidium iodide staining based flow cytometeric analysis (reference value: 29.1 +/- 1.1%); format: functional
Method in brief: (§2)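 Cells seeded at 3 × 10^4 per well and treated 24 h later with 1, 5 or 10 µM for 24 and 48 h. Adherent and floating cells were pooled, washed in PBS and fixed in 70% ethanol. They were then stained with propidium iodide 10 µg/mL plus RNase A 0.2 µg/mL. Flow cytometry counted 10000 events; each point was run in triplicate; significance was taken at p < 0.05.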

MIA PaCa-2 [6] = experiment: Cell cycle arrest in human MIAPaCa2 cells assessed as accumulation at G2/M phase at 5 uM after 24 hrs by propidium iodide staining based flow cytometeric analysis (reference value: 19.5 +/- 3.9%); format: functional
MIA PaCa-2 [7] = experiment: Cell cycle arrest in human MIAPaCa2 cells assessed as accumulation at S phase at 10 uM after 48 hrs by propidium iodide staining based flow cytometeric analysis (reference value: 20.5 +/- 0.2%); format: functional
SW-620 [8] = experiment: Cell cycle arrest in human SW620 cells assessed as accumulation at G1 phase at 10 uM after 24 hrs by propidium iodide staining based flow cytometeric analysis (reference value: 29.3 +/- 1.5%); format: functional
MIA PaCa-2 [9] = experiment: Cell cycle arrest in human MIAPaCa2 cells assessed as accumulation at subG1 phase at 10 uM after 48 hrs by propidium iodide staining based flow cytometeric analysis (reference value: 46.8 +/- 0.7%); format: functional
Nucleic Acid [10] = experiment: Binding affinity to calf thymus DNA assessed as change in melting temperature at compound to polynucleotide ratio of 0.3 by UV-VIS spectroscopic analysis; format: nucleic-acid assay; details: Bos taurus
Method in brief: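 ct-DNA alone or with compound at set r = [compound]/[polynucleotide], in cacodylate buffer pH 7.0, I = 0.05 mol dm^-3. Absorbance at 260 nm followed against temperature, ligand absorbance subtracted, curves normalized. Tm is the transition midpoint, from the first-derivative maximum or by tangent method. ΔTm = Tm(complex) − Tm(free DNA), mean of ≥2 runs, error ±0.5 °C.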

Nucleic Acid [11] = experiment: Binding affinity to calf thymus DNA assessed as fluorescence quenching at compound to DNA ratio of 0.28 by fluorimetric titrations; format: nucleic-acid assay; details: Bos taurus
Method in brief: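 Fluorimetric titration: portions of ct-DNA (sonicated, filtered, concentration as phosphate) added to compound in cacodylate buffer pH 7.0, I = 0.05 mol dm^-3. Emission 350–600 nm, sample absorbance <0.05 at excitation, mostly DNA excess (r < 0.1). Ks and n = [bound compound]/[DNA phosphate] by non-linear least-squares Scatchard fitting.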

SW-620 [12] = experiment: Cell cycle arrest in human SW620 cells assessed as accumulation at subG1 phase at 1 uM after 48 hrs by propidium iodide staining based flow cytometeric analysis (reference value: 29.1 +/- 1.1%); format: functional
MIA PaCa-2 [13] = experiment: Antiproliferative activity against human MIAPaCa2 cells after 72 hrs by MTT assay; format: functional, cell-based; details: Homo sapiens, MIA PaCa-2, 72 h; method in brief: as §1
MIA PaCa-2 [14] = experiment: Cell cycle arrest in human MIAPaCa2 cells assessed as accumulation at S phase at 1 uM after 24 hrs by propidium iodide staining based flow cytometeric analysis (reference value: 29.2 +/- 4.2%); format: functional
Nucleic Acid [15] = experiment: Binding affinity to calf thymus DNA assessed as appearance of weak, negative induced CD band at 337 nm wavelength by circular dichroism spectroscopy; format: nucleic-acid assay; details: Bos taurus
Method in brief: (§3)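 CD spectra of ct-DNA (1.0 × 10^-5 mol dm^-3, as phosphate) titrated with compound at 25 °C. Sodium cacodylate buffer pH 7.0, I = 0.05 mol dm^-3, 1 cm quartz cuvette. DNA band (~274–275 nm) and induced bands above 300 nm followed versus r = [compound]/[ct-DNA].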

MIA PaCa-2 [16] = experiment: Cell cycle arrest in human MIAPaCa2 cells assessed as accumulation at S phase at 5 uM after 24 hrs by propidium iodide staining based flow cytometeric analysis (reference value: 29.2 +/- 4.2%); format: functional
Nucleic Acid [17] = experiment: Binding affinity to calf thymus DNA assessed as increase in CD band at 275 nm wavelength by circular dichroism spectroscopy; format: nucleic-acid assay; details: Bos taurus; method in brief: as §3
SW-620 [18] = experiment: Cell cycle arrest in human SW620 cells assessed as accumulation at subG1 phase at 5 uM after 24 hrs by propidium iodide staining based flow cytometeric analysis (reference value: 18 +/- 1%); format: functional; method in brief: as §2
SW-620 [19] = experiment: Cell cycle arrest in human SW620 cells assessed as accumulation at G2/M phase at 10 uM after 24 hrs by propidium iodide staining based flow cytometeric analysis (reference value: 22.3 +/- 2.9%); format: functional
Nucleic Acid [20] = experiment: Binding affinity to calf thymus DNA assessed as hypochromic changes at 364 nm wavelength by UV-Vis spectrophotometric titrations; format: nucleic-acid assay; details: Bos taurus
Method in brief: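 UV/Vis titration: aliquots of ct-DNA (concentration as phosphate) added to compound solution in sodium cacodylate buffer pH 7.0, I = 0.05 mol dm^-3, 1 cm quartz cuvettes. Hypochromism followed at band maxima. Compound absorbance linear up to 2.0 × 10^-5 mol dm^-3. Binding data fitted by the Scatchard equation.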

SW-620 [21] = experiment: Cell cycle arrest in human SW620 cells assessed as accumulation at S phase at 5 uM after 48 hrs by propidium iodide staining based flow cytometeric analysis (reference value: 31.9 +/- 1%); format: functional
MIA PaCa-2 [22] = experiment: Induction of apoptosis in human MIAPaCa2 cells assessed as morphological change at 10 uM after 24 to 48 hrs by microscopic analysis; format: functional, cell-based
Method in brief: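 Cells were seeded at 3 × 10^4 per well and exposed 24 h later to 1, 5 or 10 µM for 24 and 48 h. Apoptotic morphology (cell shrinkage, chromatin condensation) was scored by inverted light microscopy at 200× magnification.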

**Q.** With Cl.c1cnc2nc3ccc4ccc(C5=NCCN5)cc4n3c2c1 as the molecule, how does the Activity (MIA PaCa-2 [1]) read?
**A.** 53.4%

**Q.** And the Activity (SW-620 [2])?
**A.** Active

**Q.** What about the Activity (SW-620 [3]) of the same molecule?
**A.** 18.5%

**Q.** What about the Activity (MIA PaCa-2 [4]) of the same molecule?
**A.** 42.4%

**Q.** What about the IC50 (WI-38) of the same molecule?
**A.** 1.77 µM

**Q.** And the Activity (HeLa)?
**A.** Active

**Q.** What about the Activity (SW-620 [5]) of the same molecule?
**A.** 40.6%

**Q.** What about the Activity (MIA PaCa-2 [6]) of the same molecule?
**A.** 18.3%

**Q.** What about the Activity (MIA PaCa-2 [7]) of the same molecule?
**A.** 56.9%

**Q.** And the Activity (SW-620 [8])?
**A.** 33.7%

**Q.** What about the Activity (MIA PaCa-2 [9]) of the same molecule?
**A.** 39.3%

**Q.** And the ΔTm (Nucleic Acid [10])?
**A.** 6.4 °C

**Q.** What about the log Ks (Nucleic Acid [11]) of the same molecule?
**A.** 5.9

**Q.** And the Activity (SW-620 [12])?
**A.** 25.4%

**Q.** What about the IC50 (MIA PaCa-2 [13]) of the same molecule?
**A.** 0.74 µM

**Q.** And the Activity (MIA PaCa-2 [14])?
**A.** 37.4%

**Q.** What about the Activity (Nucleic Acid [15]) of the same molecule?
**A.** Active

**Q.** What about the Activity (MIA PaCa-2 [16]) of the same molecule?
**A.** 59.3%

**Q.** And the Activity (Nucleic Acid [17])?
**A.** Active

**Q.** What about the Activity (SW-620 [18]) of the same molecule?
**A.** 24.4%

**Q.** And the Activity (SW-620 [19])?
**A.** 19.2%

**Q.** And the Activity (Nucleic Acid [20])?
**A.** 35%

**Q.** And the Activity (SW-620 [21])?
**A.** 7.5%

**Q.** And the Activity (MIA PaCa-2 [22])?
**A.** Active
